Screening data as filed in PubChem BioAssay.
In the library only some 4.4% were active in any assay of this set; here they are far more common.
HSF1 inhib: HSF1 inhibitors in luciferase reporter cells, primary screen, cell-based, NIH3T3, luminescence; NIH3T3-HGL HSE-luciferase, MG132-induced, luminescence 8 h; hits give low values; activity change, negative = inhibition, % at 7.5 µM (by protocol); actives 0.77% (n = 300,000); AID 2098, 2009;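 active = more than half of replicate wells show activity change below -50%, luminescence cut by over half; inconclusive = some wells, but at most half, below -50%; inactive = no replicate well below -50%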;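 also: luciferase reports HSF-1 transcriptional activity via heat shock element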
HIF activator: HIF pathway transcriptional activators, primary screen, cell-based, U2OS HRE-luciferase, luminescence. U2OS HRE-luciferase reporter; normalized: DMSO 0%, desferrioxamine 100%. activation, % at 7.5 µM (by protocol). actives 0.32% (n = 300,000);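 active = mean activation of at least 10% of the iron chelator positive control signal, with at least half of replicates also reaching 10%; inconclusive = mean and replicate majority disagree about reaching 10%; inactive = mean and most replicates under 10%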
T cruzi repl: inhibitors of intracellular T. cruzi growth, primary screen, luminescence, NIH3T3 host cells; T. cruzi beta-gal in NIH3T3, 90 h; inhibition, % (no concentration beside the values); actives 1.4% (n = 300,000);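 active = mean inhibition across valid replicates above about 55%, limit read from the data; inconclusive = mean below that limit but half or more replicates reach it; inactive = mean below it, under half of replicates reach it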;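 also: signal also drops with host cell toxicity which is not excluded here; higher percent means less beta-gal luminescence so fewer parasites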
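Material: NIH/3T3 host cells with β-galactosidase reporter T. cruzi; Input: 5,000 host fibroblasts per well; Medium: DMEM, 2% fetal bovine serum; Compound: 50 nL DMSO compound solution per well; Schedule: 3 h host attachment, then at least 90 h co-culture; Detection: luminescent β-galactosidase signal after 60 min lysis.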
HSF1 activator: HSF-1 activators, primary screen, NIH3T3-HGL cells, MG132 stress, luminescence, single point | NIH3T3-HGL HSF-1 luciferase reporter, 8 h; 100% = twice DMSO control signal | activation, % at 9 µM | actives 1.7% (n = 300,000);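 active = mean replicate activation of at least 50% with a set share of replicates each reaching 50%; inconclusive = only one of those two conditions met; inactive = mean below 50% and too few replicates reaching it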
Calb FLC: C. albicans growth inhibition with fluconazole, primary screen, CaCi-2 strain, Alamar Blue fluorescence; C. albicans CaCi-2 + fluconazole, 48 h; growth inhibition, % (concentration not given with the values); actives 0.57% (n = 300,000); AID 1979, 2009;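 active = growth inhibition above about 58% in most replicates, limit read from the data, passing the limit was not always enough; inconclusive = exactly half the replicates above a set limit; inactive = most replicates below a set limit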;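 also: all wells also contain fluconazole at 8 µg/ml as a sub-toxic cotreatment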
A number is an active result; 0 = inactive; ? = inconclusive; - = not tested or not shown; ! = a repeat was not active.

SMILES	HSF1 inhib	HIF activator	T cruzi repl	HSF1 activator	Calb FLC
CCCCCn1c(N2CCN(c3cccc(Cl)c3)CC2)nc2c1c(=O)[nH]c(=O)n2C	0	0	0	111	0
CCCCOc1ccc(C(=O)N2CCN(c3ncccn3)CC2)cc1	0	0	0	0	0
CC(C)CC(NC(=O)C(NC(=O)C1CCC(=O)N1C(=O)OCc1ccccc1)C(C)C)C(=O)N1CCCC1C(N)=O (stereo unspecified)	0	0	0	0	0
CCOC(=O)Cc1cnc(NC(=O)CSc2nc(C(C)C)cc(=O)[nH]2)s1	0	0	0	0	0
CCOC(=O)N1CCN(c2nc(C)c3c(n2)CCCC3=O)CC1	-70	0	0	0	0
COc1cccc(/C=N/NC(=O)c2c(-c3ccccc3)noc2C)c1	0	0	0	0	0
C(=C\c1ccccc1)/CN1CCN(c2ncnc3c2oc2ccccc23)CC1	0	0	0	0	92
Clc1ccc(OCCCCSc2ncccn2)cc1	0	0	0	0	0
O=C(NCCc1nc2ccccc2[nH]1)/C(=C/c1ccc(F)cc1)NC(=O)c1ccco1	0	0	0	64	0
O=C(CNC(=S)N(Cc1ccccc1)Cc1cccnc1)NC1CCCCC1	0	0	64	0	0
c1ccc2nc(-c3ccc4c(c3)OCO4)ccc2c1	0	0	0	0	0
Cn1c(-c2ccccc2)cnc1SCc1nc2ccccc2c(=O)[nH]1	0	0	0	104	0
Cc1nc(SCC(=O)Nc2ccc(Cl)cc2[N+](=O)[O-])nc(C)c1C	0	0	0	0	0
CC(=O)C(=Cc1cn(-c2ccccc2)nc1-c1ccccc1)C(C)=O	0	0	0	0	-
CC1CCc2c(C(=O)Nc3ccc(N4CCOCC4)cc3)csc2C1 (stereo unspecified)	0	0	0	0	0
CCN1CCN(S(=O)(=O)c2cc(C(=O)O)ccc2Cl)CC1	0	0	0	0	0
COc1cccc2cc(-c3nnc(-c4ccccc4)o3)c(=O)oc12	-57	0	0	0	0
CCCN(CCC)C1=CC(=[N+]2CCCC2)CC(C)(C)C1	0	0	60	0	0
CC(NC(=O)CSc1nc2ccccc2n1C)c1ccccc1 (stereo unspecified)	0	0	0	0	0
CC(=O)NCCNC(=O)c1ccc(CSc2ccc(Cl)cc2)cc1	0	0	0	68.0	0
CC(C)N1CCC(N2CCN(C3CCCC3)CC2CCO)CC1 (stereo unspecified)	-56	0	0	0	0
O=[N+]([O-])c1ccc(Sc2cc[n+]([O-])c3ccccc23)c([N+](=O)[O-])c1	0	0	0	0	0
Cc1ccc(OCCCCn2cnc3ccccc32)cc1	-78.5	0	0	0	0
CSc1nc(-c2ccccc2)cn1-c1ccc(NC(C)=O)cc1	0	0	0	0	0
C[C@@H](C(=O)Nc1nc2ccccc2s1)N1C(=O)C2CC=CCC2C1=O (stereo partly specified)	0	0	0	0	0
SMILES	HSF1 inhib	HIF activator	T cruzi repl	HSF1 activator	Calb FLC
Cc1cc(=O)n2[nH]c(-c3ccc(C(C)(C)C)cc3)cc2n1	0	0	63	0	0
Cc1ccc(/C=C2\SC(=S)N(CCC(=O)NNS(=O)(=O)c3ccc(C)cc3)C2=O)cc1	0	0	0	64.1	0
CN(C)CCCN(C(=O)c1ccc([N+](=O)[O-])s1)c1nc2cc3c(cc2s1)OCCO3	0	0	0	0	0
COc1ccc(S(=O)(=O)NCc2ccccn2)cc1NC(=O)c1ccccc1F	0	0	0	0	0
COc1cccc(N=c2oc3ccc(OC)cc3cc2-c2nc3ccccc3[nH]2)c1	0	0	0	54	0
COc1ccc(CNC(=O)c2ccc3c(=O)n(-c4ccccc4)c(=O)[nH]c3c2)cc1	0	0	0	0	0
O=C(c1cc(S(=O)(=O)N2CCOCC2)ccc1Cl)N1CCc2ccccc2C1	0	0	0	0	0
COc1ccc(Nc2cc(C)c3c(O)cccc3n2)cc1	0	0	59.7	0	0
COc1cc(/C=N/NC(N)=S)ccc1OCc1ccc(C)cc1	0	0	58	0	0
CCCCN1C(=O)Cc2c1nc(N)c1c(N)nc(N(CCC)CCC)c(C#N)c21	0	0	74	0	0
COC(=O)C(Cc1ccc(O)cc1)NC(=O)C1CCN(S(=O)(=O)c2ccc(C)cc2)CC1 (stereo unspecified)	0	0	0	0	0
CC(C)OC(=O)CSc1nnc(-c2ccc(Cl)cc2Cl)o1	0	0	0	75	0
Cc1cccc(C)c1NC(=O)COC(=O)c1ccc2c(c1)OCO2	0	0	0	0	0
COc1ccc(CN(C(=O)c2cc3ccccc3oc2=O)C2CCS(=O)(=O)C2)cc1 (stereo unspecified)	0	0	0	0	0
CCOC(=O)CC(NC(=O)C(CC)c1ccccc1)c1ccccc1Cl (stereo unspecified)	-	-	0	-	0
CCOc1ccc(NC(=O)CC2C(=O)N(C)C(=S)N2CCCc2ccccc2)cc1 (stereo unspecified)	0	0	55.1	0	0
CC(=O)Oc1ccccc1-n1c(C)nc(=O)c(-c2ccccc2)c1C	0	0	0	0	0
COc1ccc(C(=O)NNC(=O)CSc2nnc(C)n2CC2CCCO2)cc1 (stereo unspecified)	0	0	0	0	0
CC1(C)CN(c2ccc(N3CC(C)(C)C3=O)cc2)C1=O	0	0	0	0	0
O=C(COC(=O)c1cccnc1Cl)NCc1ccco1	0	0	0	0	0
Cc1cc(C)c(S(C)(=O)=O)c(Oc2cccc(C(F)(F)F)c2)n1	0	0	0	0	0
COC(=O)C(CC(C)C)NC(=O)c1cccs1 (stereo unspecified)	-	-	-	-	0
Cc1cccc(N2CCN(c3ccc(N4C(=O)CCCC4=O)cc3[N+](=O)[O-])CC2C)c1 (stereo unspecified)	0	78.8	0	0	0
N#Cc1ccc(NC(=O)Nc2ccc(Cl)cc2)cc1	0	0	71	0	0
O=C(Nc1ccccc1Cc1ccccc1)c1ccccc1F	0	0	0	0	0
SMILES	HSF1 inhib	HIF activator	T cruzi repl	HSF1 activator	Calb FLC
Cc1nc2ccc(Br)cc2c(=O)n1Cc1cccs1	0	0	0	54	0
COC(=S)Nc1cccc(C(F)(F)F)c1	0	0	0	0	0
COc1ccc(NS(=O)(=O)c2cccc(NC(=O)c3cnccn3)c2)cc1Br	0	0	68	0	0
O=C(CSc1nnc(CNC(=O)c2c(F)cccc2F)o1)NCc1ccco1	0	0	0	0	0
COc1cccc(NC(=O)NC2(C(F)(F)F)Oc3ccccc3O2)c1	0	0	0	67.3	0
Cc1ccc(N=C2C(=S)N(c3ccc(C)cc3)C(=N)N2/N=C/c2ccc(Cl)cc2)cc1	0	0	0	107.6	0
CCOC(=O)C(CC)(CC)C(=O)/C=C/c1cccc(Br)c1	0	0	0	251	0
O=C1Nc2ccccc2/C1=C/c1cccnc1	0	0	0	0	0
COc1ccc(CNC(=O)C(=O)NC2CCC(C)CC2)cc1 (stereo unspecified)	0	0	0	0	0
COc1ccc2c(c1)c(/C=C/c1cc[n+](C)cc1)cn2C	0	0	0	0	81
